Data on five molecules can be found in ChEMBL document CHEMBL1133453, “Further studies on nociceptin-related peptides: discovery of a new chemical template with antagonist activity on the nociceptin receptor” (J Med Chem, 2000).

Activity calls are given as the source filed them. The calls are words filed in the database; no cut-off is given here. Numbered stars: 1 amine (or outer) side, 2 acyl side, 3 side chain; on linkers, the order of the positions; unused ones are H or OH. Square brackets hold non-standard residues; d marks the D form. Peptide text beside a SMILES is read from it. X5 = N[C@@H](Cc1ccc(O)cc1)CN(CC(=O)[*:2])[*:1]; X1 = CC(C)C[C@H](N)CN(CC(=O)[*:2])[*:1]; Nphe = O=C(O)CNCc1ccccc1 Some results are limits rather than exact numbers.

For experiment [1], the species on record is Mus musculus. Briefly: Potency (Emax) against electrically evoked contraction (twitch response) in mouse vas deferens. It is filed as functional. The gist of the method:
(§1)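 Mouse vas deferens held in Mg2+-free Krebs at 33 °C under 0.3 g resting tension. Field stimulation through platinum electrodes with supramaximal 1-ms pulses at 0.1 Hz, twitches recorded isotonically. After about 2 h equilibration, cumulative concentration-response curves built in 0.5 log steps up to 10 µM. pEC50 taken as the concentration giving half-maximal effect. Mean of at least 3 experiments.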

For experiment [2], the species on record is Mus musculus. Briefly: Compound was tested for agonistic activity against electrically evoked contraction (twitch response) in mouse vas deferens. The experiment is classed as functional, organism-based. The gist of the method: as §1
Experiment [3] has as its target T1, Nociceptin receptor (Mus musculus, UniProt P35377). As to the kind of experiment: Affinity to nociceptin receptors on mouse forebrain membranes by [3H]NC-NH2 displacement. The gist of the method:
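Forebrain membranes from male Swiss mice (25-30 g), homogenized in 50 mM Tris HCl, 2 mM EDTA, 100 µM PMSF, pH 7.4, then preincubated 30 min at 37 °C. Bound ligand separated by GF/C filtration. Ki obtained by nonlinear least-squares fitting.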

For experiment [4], the species on record is Mus musculus. As to the kind of experiment: Compound was tested for the antagonistic activity on mouse vas deferens using NC(1-13)NH2 as agonist; NA means Inactive up to 10 uM. The experiment is classed as functional, organism-based. The method, boiled down:
(§2)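 Electrically stimulated mouse vas deferens (Mg2+-free Krebs, 33 °C, 0.1 Hz, 1-ms pulses). Antagonist at 10 µM added 15 min before a cumulative NC(1-13)NH2 concentration-response curve. pKB calculated with the Gaddum-Schild equation, assuming a slope of 1, from the concentration ratio. Mean of at least 3 experiments, with 95% confidence limits.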

For experiment [5], the species on record is Mus musculus. Briefly: Potency (Emax) against electrically evoked contraction (twitch response) in mouse vas deferens; NA means Inactive up to 10 uM. It is filed as functional, organism-based. The method, boiled down: as §1
The species entered for experiment [6] is Mus musculus. As to the kind of experiment: Compound was tested for agonistic activity against electrically evoked contraction (twitch response) in mouse vas deferens; NA means Inactive up to 10 uM. It is filed as functional, organism-based. The gist of the method: as §1
The target of experiment [7] is T1, Nociceptin receptor. As to the kind of experiment: Binding affinity towards Orphanin FQ receptor on mouse forebrain membranes was determined using [3H]-NC-NH2 as radioligand. On the set-up: species or system Membrane. The method, boiled down: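 Forebrain membranes from male Swiss mice (25-30 g), homogenized in 50 mM Tris HCl, 2 mM EDTA, 100 µM PMSF, pH 7.4, then preincubated 30 min at 37 °C. Competition against 0.5 nM [3H]NC-NH2 using 200 µg protein per assay, run in duplicate, 120 min at 25 °C. Bound ligand separated by GF/C filtration. Ki obtained by nonlinear least-squares fitting.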

The species named for experiment [8] is Mus musculus. Briefly: Compound was tested for agonistic activity against electrically evoked contraction (twitch response) in mouse vas deferens; Slight effect (50% inhibition was detected at 10 uM). The experiment is classed as functional, organism-based. To be noted: filed as partial agonist. The gist of the method:
as §1

For experiment [9], the species on record is Mus musculus. Briefly: Compound was tested for the antagonistic activity on mouse vas deferens using NC(1-13)NH2 as agonist. It is filed as functional. The gist of the method: as §2
Experiment [10] is filed under the species Mus musculus. Briefly: Potency (Emax) at 10 uM against electrically evoked contraction (twitch response) in mouse vas deferens; Slight effect (50% inhibition was detected at 10 uM). The experiment is classed as functional, organism-based. The method, boiled down: as §1

T1 sequence (P35377 whole entry): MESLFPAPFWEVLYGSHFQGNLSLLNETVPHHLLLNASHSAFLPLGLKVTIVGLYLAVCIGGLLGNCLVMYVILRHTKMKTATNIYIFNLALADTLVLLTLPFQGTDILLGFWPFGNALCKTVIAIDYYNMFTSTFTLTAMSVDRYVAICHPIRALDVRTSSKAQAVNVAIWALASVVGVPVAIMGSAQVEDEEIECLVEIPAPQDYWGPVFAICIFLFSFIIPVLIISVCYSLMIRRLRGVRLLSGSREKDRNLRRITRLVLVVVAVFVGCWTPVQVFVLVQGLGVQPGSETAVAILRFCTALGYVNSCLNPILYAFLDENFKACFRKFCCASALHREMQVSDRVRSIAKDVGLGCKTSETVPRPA

`C[C@H](NC(=O)CNC(=O)[C@@H](NC(=O)[C@H](Cc1ccccc1)NC(=O)CNC(=O)CNC(=O)[C@@H](N)Cc1ccccc1)[C@@H](C)O)C(=O)N[C@@H](CCCN=C(N)N)C(=O)N[C@@H](CCCCN)C(=O)N[C@@H](CO)C(=O)N[C@@H](C)C(=O)N[C@@H](CCCN=C(N)N)C(N)=O` (H-FGGFTGARKSAR-NH2): in the experiment listed under Mus musculus [1], the Emax (in general, the size of the effect at its maximum, as opposed to the concentration needed) is -79%. Further, in the experiment listed under Mus musculus [2], a half-maximal effect (EC50) was put at 794 nM. The Ki (as a rule, the dissociation constant of the complex between target and ligand, obtained from inhibition or displacement) at Nociceptin receptor [3] is 25.1 nM.
With `C[C@H](NC(=O)CNC(=O)[C@@H](NC(=O)[C@H](Cc1ccccc1)NC(=O)CNC(=O)CNC(=O)CNCc1ccccc1)[C@@H](C)O)C(=O)N[C@@H](CCCN=C(N)N)C(=O)N[C@@H](CCCCN)C(N)=O` (H-[Nphe]GGFTGARK-NH2), in the experiment listed under Mus musculus [4], the pKB – broadly, the KB on a negative log10 scale, so that one unit is a factor of ten – is “inactive”. Besides, the Emax entry in the experiment listed under Mus musculus [5] was “inactive”. Besides, in the experiment listed under Mus musculus [6], the “Log EC50” value is “inactive”. The molecule further had a Ki on Nociceptin receptor [7] of more than 10 µM.
In the case of `CC(C)C[C@H](N)CNCC(=O)NCC(=O)N[C@@H](Cc1ccccc1)C(=O)N[C@H](C(=O)NCC(=O)N[C@@H](C)C(=O)N[C@@H](CCCN=C(N)N)C(=O)N[C@@H](CCCCN)C(=O)N[C@@H](CO)C(=O)N[C@@H](C)C(=O)N[C@@H](CCCN=C(N)N)C(=O)N[C@@H](CCCCN)C(N)=O)[C@@H](C)O` (H-[X1]GFTGARKSARK-NH2), the “Log EC50” value in the experiment listed under Mus musculus [8] is “Partial agonist”. The pKB in the experiment listed under Mus musculus [9] turned out to be 5.4. In addition, the Emax result in the experiment listed under Mus musculus [10] was “Partially active”. Also, the Ki on Nociceptin receptor [3] was 15.8 nM.
For the molecule `C[C@H](NC(=O)CNC(=O)[C@@H](NC(=O)[C@H](Cc1ccccc1)NC(=O)CNC(=O)CNC[C@@H](N)Cc1ccc(O)cc1)[C@@H](C)O)C(=O)N[C@@H](CCCN=C(N)N)C(=O)N[C@@H](CCCCN)C(=O)N[C@@H](CO)C(=O)N[C@@H](C)C(=O)N[C@@H](CCCN=C(N)N)C(=O)N[C@@H](CCCCN)C(N)=O` (H-[X5]GFTGARKSARK-NH2), in the experiment listed under Mus musculus [8], the “Log EC50” value is “Partial agonist”. For the same molecule, the pKB in the experiment listed under Mus musculus [9] is 5.7. Moreover, in the experiment listed under Mus musculus [10], the Emax entry was “Partially active”. Moreover, the Ki at Nociceptin receptor [3] is 100 nM.
Turning to `C[C@H](NC(=O)CNC(=O)[C@@H](NC(=O)[C@H](Cc1ccccc1)NC(=O)CNC(=O)CNC(=O)[C@@H](N)CC1CCCCC1)[C@@H](C)O)C(=O)N[C@@H](CCCN=C(N)N)C(=O)N[C@@H](CCCCN)C(=O)N[C@@H](CO)C(=O)N[C@@H](C)C(=O)N[C@@H](CCCN=C(N)N)C(=O)N[C@@H](CCCCN)C(N)=O`, the Emax in the experiment listed under Mus musculus [1] was -84%. The EC50 – broadly, the midpoint of the concentration-response curve – in the experiment listed under Mus musculus [2] was 12.6 nM. At Nociceptin receptor [3], this molecule showed a Ki of 1 nM.
